What all share (type): functional
Experiment [1] has as its system LNCaP. Kind of experiment: Cytotoxicity against human LNCAP cells by MTT assay. As to conditions: read-out: LD50 (the source's name). Summed up: (§1)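 Cells (Jurkat and LNCaP grown in RPMI with 10% FBS) were seeded at ≥5 × 10^4 cells/mL, dosed from DMSO stock for 24 h, then given fresh medium plus MTT (Jurkat pelleted first). After 4 h, SDS in 0.01 M HCl was added for 18 h at 37°C. A570 was read. % living cells was calculated against a no-cell blank and a DMSO-only control, and LD50 was reported.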
On the technique in general: Formazan colour is commonly taken as a measure of viable cells.

The test system of experiment [2] is PC-3. As to the kind of experiment: Cytotoxicity against human PC3 cells by MTT assay. To be noted: read-out: LD50 (the source's name). Summed up: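 PC3 cells grown in Ham's F-12K with 10% FBS were seeded at ≥5 × 10^4 cells/mL, dosed from DMSO stock for 24 h, then given fresh growth medium plus MTT for 4 h. SDS in 0.01 M HCl was added for 18 h at 37°C, 5% CO2. A570 was read. % living cells was calculated against a no-cell blank and a DMSO-only control, and LD50 was reported.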

Experiment [3] deals with Jurkat. As to the kind of experiment: Cytotoxicity against human Jurkat cells by MTT assay. To be noted: read-out: LD50 (the source's name). The procedure, abridged: as §1
Experiment [4] has as its system PC-3. Kind of experiment: Induction of endogenous phospholipidserine distribution in human PC3 cells at 100 uM by Annexin-V-FITC. The procedure, abridged:
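PC3 cells detached with trypsin at 90% confluency and resuspended in TES buffer (5 mM TES, 100 mM NaCl, pH 7.4) at 1 × 10^5 cells/mL. Scramblase added from DMSO stock, 100 μM final, 2 h at 37°C, 5% CO2. Pelleted, resuspended in binding buffer, stained 15 min at 37°C with Annexin V-FITC plus 7AAD (500 ng/mL) to exclude necrotic cells. Annexin-positive fraction read by flow cytometry; three independent experiments.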

As to `CC(=O)c1ccc(NC(=O)NCCN(CCNS(=O)(=O)c2ccc(C)cc2)CCNS(=O)(=O)c2ccc(C)cc2)cc1`, the CC50 in experiment [1], in experiment [2] and in experiment [3] was more than 100 µM each time.

As to `Cc1ccc(S(=O)(=O)NCCN(CCNC(=O)Nc2ccc(C(F)(F)F)cc2)CCNS(=O)(=O)c2ccc(C)cc2)cc1`, the CC50 in experiment [1], in experiment [2] and in experiment [3] was more than 100 µM in each case.

Turning to `Cc1ccc(S(=O)(=O)NCCN(CCNC(=O)[C@H](N)Cc2ccccc2)CCNS(=O)(=O)c2ccc(C)cc2)cc1`, the CC50 in experiment [1] came out at 40 µM; in experiment [2], 15 µM; in experiment [3], 25 µM.

Take `Cc1ccc(S(=O)(=O)NCCN(CCNC(=O)Nc2ccc(Oc3ccccc3)cc2)CCNS(=O)(=O)c2ccc(C)cc2)cc1`: the CC50 in experiment [1], in experiment [2] and in experiment [3] was more than 100 µM throughout.

On to `Cc1ccc(S(=O)(=O)NCCN(CCNC(=O)Nc2ccc(OC(F)(F)F)cc2)CCNS(=O)(=O)c2ccc(C)cc2)cc1`, for which the CC50 in experiment [1], in experiment [2] and in experiment [3] was more than 100 µM each time.

Turning to `Cc1ccc(S(=O)(=O)NCCN(CCNC(=O)Nc2ccccc2)CCNS(=O)(=O)c2ccc(C)cc2)cc1`, the CC50 in experiment [1], in experiment [2] and in experiment [3] was more than 100 µM in each case. The Activity in experiment [4] is less than 5%.

As for `Cc1ccc(S(=O)(=O)NCCN(CCNC(=O)Nc2ccc(Cl)cc2)CCNS(=O)(=O)c2ccc(C)cc2)cc1`, the CC50 in experiment [1], in experiment [2] and in experiment [3] was more than 100 µM each time.

On to `Cc1ccc(NC(=O)NCCN(CCNS(=O)(=O)c2ccc(C)cc2)CCNS(=O)(=O)c2ccc(C)cc2)cc1`, for which the CC50 in experiment [1], in experiment [2] and in experiment [3] was more than 100 µM each time.

Regarding `Cc1ccc(S(=O)(=O)NCCN(CCNC(=O)Nc2ccc(Br)cc2)CCNS(=O)(=O)c2ccc(C)cc2)cc1`, the CC50 in experiment [1], in experiment [2] and in experiment [3] was more than 100 µM each time.

With `COc1ccc(NC(=O)NCCN(CCNS(=O)(=O)c2ccc(C)cc2)CCNS(=O)(=O)c2ccc(C)cc2)cc1`, the CC50 in experiment [1], in experiment [2] and in experiment [3] was more than 100 µM in each case.

With `Cc1ccc(S(=O)(=O)NCCN(CCNC(=S)Nc2ccc(Cl)cc2)CCNS(=O)(=O)c2ccc(C)cc2)cc1`, the CC50 was determined as 15 µM in experiment [1], 25 µM in experiment [2] and 15 µM in experiment [3].

As to `Cc1ccc(S(=O)(=O)NCCN(CCNC(=O)Nc2ccc(C(C)(C)C)cc2)CCNS(=O)(=O)c2ccc(C)cc2)cc1`, the CC50 in experiment [1], in experiment [2] and in experiment [3] was more than 100 µM in each case.

For `Cc1ccc(S(=O)(=O)NCCN(CCNC(=O)Nc2ccc([N+](=O)[O-])cc2)CCNS(=O)(=O)c2ccc(C)cc2)cc1`, the CC50 in experiment [1], in experiment [2] and in experiment [3] was more than 100 µM each time. The same molecule gave an Activity in experiment [4] of less than 5%.

As for `Cc1ccc(S(=O)(=O)NCCN(CCNC(=O)Nc2ccc(C(C)C)cc2)CCNS(=O)(=O)c2ccc(C)cc2)cc1`, the CC50 in experiment [1], in experiment [2] and in experiment [3] was more than 100 µM throughout. Besides, the Activity in experiment [4] is less than 5%.

`Cc1ccc(S(=O)(=O)NCCN(CCNC(=O)Nc2ccc(C#N)cc2)CCNS(=O)(=O)c2ccc(C)cc2)cc1`: the CC50 in experiment [1], in experiment [2] and in experiment [3] was more than 100 µM in each case.

Consider `Cc1ccc(S(=O)(=O)NCCN(CCNCc2ccccc2)CCNS(=O)(=O)c2ccc(C)cc2)cc1`, for which the CC50 in experiment [1] was 40 µM; in experiment [2], 25 µM; in experiment [3], 25 µM.
